Read-outs that look alike come from different tables or passages of the source. Marks after values point to notes of the source that are not given here.
Experiments:
[1] = test system: recurrent or refractory solid tumors; assay: Pediatric phase 1 trial: tumor response; type: in vivo, human
Outline: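 Children with recurrent or refractory solid tumors received the test compound as a 1-hour IV infusion on days 1, 8 and 15 of each 28-day course, at 5, 7, 9 or 12 mg/m2/dose. The compound was diluted in 5% dextrose in water to a final ≤ 150 μg/mL. Patients with haematologic DLT continued at the next lower dose level. Radiographic response was assessed by NCI RECIST.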

[2] = Pediatric phase 1 trial: toxicity, DLT and MTD; type: in vivo, human; conditions: for No. of patients with DLT: first course; for No. of courses with Grade 3 Anemia / No. of courses with Grade 3 Lymphopenia / No. of courses with Grade 3 Neutropenia / No. of courses with Grade 3 Thrombocytopenia / No. of courses with Grade 4 Anemia / No. of courses with Grade 4 Lymphopenia / No. of courses with Grade 4 Thrombocytopenia / No. of courses with Grade 4 Neutropenia: independent of frequency or attribution; for No. of courses with Grade 4 Neutropenia: dose-limiting
[3] = biological target: kinesin spindle protein (KSP/HsEg5); conditions: read-out: binding constant, Ki; cited from earlier work
[4] = Pediatric phase 1 trial: plasma pharmacokinetics after first dose; design: species or system human; conditions: in vivo
[5] = cited from earlier work
[6] = test system: adult tumors (breast, ovarian and other cancers); conditions: 18 mg/m^2 once every 21 days; cited from earlier work
[7] = test system: Ewing sarcoma, Wilms tumor, glioblastoma, rhabdoid tumor and acute lymphoblastic leukemia xenografts; conditions: cited from earlier work
[8] = 12 mg/m^2 dose level, of 6 evaluable
[9] = Course 1 (19 courses), non-dose-limiting, related to protocol therapy
[10] = Courses 2-7 (15 courses), non-dose-limiting, related to protocol therapy

With `Cc1ccc(C(=O)N(CCCN)[C@@H](c2nc3cc(Cl)ccc3c(=O)n2Cc2ccccc2)C(C)C)cc1` [ispinesib, Ispinesib] the “complete courses of therapy with stable disease” value (“complete courses of therapy” for short) ([1]; 7 mg/m^2 dose level, ependymoblastoma) was 7 courses, the “complete courses of therapy” value ([1]; 9 mg/m^2 dose level, alveolar soft part sarcoma) was 5 courses and the “complete courses of therapy” value ([1]; 12 mg/m^2 dose level, anaplastic astrocytoma) was 4 courses. The objective tumor responses ([1]; 24 pediatric patients evaluable for response) was “no objective tumor responses”, the “No. of patients with DLT” value ([2]; 5 mg/m^2/dose, 3 evaluable patients) was 0 and the “No. of patients with DLT” value ([2]; 9 mg/m^2/dose, 6 evaluable patients) was 1. The “No. of patients with DLT” value ([2]; 12 mg/m^2/dose, 6 evaluable patients) was 3, the “patients with dose-limiting hyperbilirubinemia (grade 3)” value [2, 8] was 1/6 and the “patients with dose-limiting neutropenia (grade 4)” value [2, 8] was 2/6. For the same molecule, the “pediatric MTD higher than recommended adult phase II dose” value ([2]; 9 vs 7 mg/m^2/dose) was about 30%, the “No. of courses with Grade 3 Anemia” value ([2]; Course 1 (19 courses)) was 1 and the “No. of courses with Grade 3 Lymphopenia” value ([2]; Course 1 (19 courses)) was 2. For the same molecule, the “No. of courses with Grade 3 Neutropenia” value ([2]; Course 1 (19 courses)) was 5, the “No. of courses with Grade 3 Thrombocytopenia” value ([2]; Course 1 (19 courses)) was 1 and the “No. of courses with Grade 4 Anemia” value ([2]; Course 1 (19 courses)) was 0. For the same molecule, the “No. of courses with Grade 4 Lymphopenia” value ([2]; Course 1 (19 courses)) was 1, the “No. of courses with Grade 4 Thrombocytopenia” value ([2]; Course 1 (19 courses)) was 0 and the “No. of courses with Grade 4 Neutropenia” value ([2]; Course 1 (19 courses)) was 3 ^*. The “No. of courses with ALT toxicity, Grade 3” value [2, 9] was 1, the “No. of courses with ALT toxicity, Grades 1 and 2” value [2, 9] was 3 and the “No. of courses with AST toxicity, Grade 3” value [2, 9] was 1. For the same molecule, the “No. of courses with AST toxicity, Grades 1 and 2” value [2, 9] was 2, the “No. of courses with Alkaline phosphatase toxicity, Grade 3” value [2, 9] was 0 and the “No. of courses with Alkaline phosphatase toxicity, Grades 1 and 2” value [2, 9] was 2. The “No. of courses with Constipation, Grade 3” value [2, 9] was 0, the “No. of courses with Constipation, Grades 1 and 2” value [2, 9] was 2 and the “No. of courses with Diarrhea, Grade 3” value [2, 9] was 0. The “No. of courses with Diarrhea, Grades 1 and 2” value [2, 9] was 2, the “No. of courses with Electrolyte abnormality, Grade 3” value [2, 9] was 0 and the “No. of courses with Electrolyte abnormality, Grades 1 and 2” value [2, 9] was 4. For the same molecule, the “No. of courses with Fatigue, Grade 3” value [2, 9] was 0, the “No. of courses with Fatigue, Grades 1 and 2” value [2, 9] was 3 and the “No. of courses with Hyperbilirubinemia, Grade 3” value [2, 9] was 1. The “No. of courses with Hyperbilirubinemia, Grades 1 and 2” value [2, 9] was 1, the “No. of courses with Hypoalbuminemia, Grade 3” value [2, 9] was 0 and the “No. of courses with Hypoalbuminemia, Grades 1 and 2” value [2, 9] was 3. The “No. of courses with Nausea, Grade 3” value [2, 9] was 0, the “No. of courses with Nausea, Grades 1 and 2” value [2, 9] was 4 and the “No. of courses with Vomiting, Grade 3” value [2, 9] was 0. The “No. of courses with Vomiting, Grades 1 and 2” value [2, 9] was 3, the “No. of courses with Grade 3 Anemia” value ([2]; Courses 2-7 (15 courses)) was 0 and the “No. of courses with Grade 3 Lymphopenia” value ([2]; Courses 2-7 (15 courses)) was 2. The “No. of courses with Grade 3 Neutropenia” value ([2]; Courses 2-7 (15 courses)) was 1, the “No. of courses with Grade 3 Thrombocytopenia” value ([2]; Courses 2-7 (15 courses)) was 0 and the “No. of courses with Grade 4 Anemia” value ([2]; Courses 2-7 (15 courses)) was 0. For the same molecule, the “No. of courses with Grade 4 Lymphopenia” value ([2]; Courses 2-7 (15 courses)) was 0, the “No. of courses with Grade 4 Thrombocytopenia” value ([2]; Courses 2-7 (15 courses)) was 0 and the “No. of courses with Grade 4 Neutropenia” value ([2]; Courses 2-7 (15 courses)) was 1 ^*. The “No. of courses with ALT toxicity, Grades 1 and 2” value [2, 10] was 0, the “No. of courses with AST toxicity, Grades 1 and 2” value [2, 10] was 0 and the “No. of courses with Alkaline phosphatase toxicity, Grades 1 and 2” value [2, 10] was 0. The “No. of courses with Constipation, Grades 1 and 2” value [2, 10] was 0, the “No. of courses with Diarrhea, Grades 1 and 2” value [2, 10] was 0 and the “No. of courses with Electrolyte abnormality, Grades 1 and 2” value [2, 10] was 0. For the same molecule, the “No. of courses with Fatigue, Grades 1 and 2” value [2, 10] was 1, the “No. of courses with Hyperbilirubinemia, Grades 1 and 2” value [2, 10] was 0 and the “No. of courses with Hypoalbuminemia, Grades 1 and 2” value [2, 10] was 0. For the same molecule, the “No. of courses with Nausea, Grades 1 and 2” value [2, 10] was 1, the “No. of courses with Vomiting, Grades 1 and 2” value [2, 10] was 1 and the “maximum tolerated dose (MTD) and recommended phase II dose” value ([2]; children with solid tumors, 1-hour iv infusion weekly x 3 every 28 days) was 9 mg/m^2/dose. For the same molecule, the “primary dose-limiting adverse events” value ([2]; pediatric patients) was “neutropenia and hepatotoxicity”, the reversibility of neutropenia ([2]; pediatric patients) was “rapidly reversible” and the tolerability ([2]; pediatric patients, 9 mg/m^2/dose weekly x 3 every 28 days) was “well tolerated”. For the same molecule, the tolerability ([2]; pediatric patients, 5-12 mg/m^2/dose weekly x 3 every 28 days) was “generally well tolerated”, the Ki [3] was 0.6 nM and the “dose dependence of terminal t1/2” value ([4]; human) was “independent of dose”. The “volume of distribution at steady state (Vss), median” value ([4]; human) was 84 L/m^2, the “volume of distribution at steady state (Vss), range” value ([4]; human) was 23-193 L/m^2 and the Clearance ([4]; human, 5 mg/m2) was 5.3 L/hr/m^2. It also gave a Cmax ([4]; human, 5 mg/m2, Cmax) of 145 ng/mL, a half-life ([4]; human, 5 mg/m2, t1/2) of 9 h and a half-life ([4]; human, 7 mg/m2, t1/2) of 14 h. For the same molecule, the Clearance ([4]; human, 12 mg/m2) was 13.5 L/hr/m^2, the Vss ([4]; human, 12 mg/m2) was 193 L/m^2 and the Cmax ([4]; human, 12 mg/m2, Cmax) was 149 ng/mL. It also gave a half-life ([4]; human, 12 mg/m2, t1/2) of 13 h, a Cmax ([4]; human, iv, 5 mg/m2, Cmax) of 86 ng/mL and a half-life ([4]; human, iv, 5 mg/m2, t1/2) of 44 h. For the same molecule, the Cmax ([4]; human, iv, 7 mg/m2, Cmax) was 244 ng/mL, the half-life ([4]; human, iv, 7 mg/m2, t1/2) was 32 h and the Cmax ([4]; human, iv, 12 mg/m2, Cmax) was 204 ng/mL. The half-life ([4]; human, iv, 12 mg/m2, t1/2) was 8 h, the half-life ([4]; human, terminal elimination half-life (t1/2), median) was 16 h and the half-life ([4]; human, terminal elimination half-life (t1/2), range) was 8 to 44 h. The Clearance ([4]; 5 mg/m2) was 3.0 L/hr/m^2, the Clearance ([4]; 7 mg/m2) was 1.2 L/hr/m^2 and the Vss ([4]; 7 mg/m2) was 51 L/m^2. The Clearance ([4]; 12 mg/m2) was 7.1 L/hr/m^2, the Vss ([4]; 12 mg/m2) was 83 L/m^2 and the “maximum tolerated dose (MTD)” value ([5]; adult patients with breast cancer, day 1 and day 15 every 28 days) was 12 mg/m^2. For the same molecule, the “maximum tolerated dose (MTD)” value ([5]; adult patients with solid tumors, day 1, 2 and 3 every 21 days) was 6 mg/m^2, the “maximum tolerated dose (MTD)” value ([5]; adult patients with solid tumors, weekly x 3 every 28 days) was 7 mg/m^2/dose and the “maximum tolerated dose (MTD)” value ([5]; adults with acute leukemia, days 1, 2 and 3 every 21 days) was 10 mg/m^2/dose. For the same molecule, the “recommended adult phase II dose” value ([5]; adults, weekly x 3 every 28 days) was 7 mg/m^2/dose, the “activity in other adult tumor indications” value [6] was “No significant activity” and the “in vivo anti-tumor activity” value [7] was “high level of in vivo anti-tumor activity”.

From publication PMC3053384 (Pediatric blood & cancer, 2010)
